Among the data in ChEMBL document CHEMBL1146122, “Neuropeptide Y (NPY) Y4 receptor selective agonists based on NPY(32-36): development of an anorectic Y4 receptor selective agonist with picomolar affinity” (J Med Chem, 2006) are Ki, Selectivity ratio and EC50 values, retold here.

The structures appear in SMILES notation. pEC50, pKi: −log10 of the molar value. Non-standard residues stand in square brackets, D forms with d. Residues, ends and D or L forms follow the SMILES beside them. Nva = CCC[C@H](N)C(=O)O

As a reminder, the pKi is the negative decadic logarithm of the Ki, by convention in mol/L. Low values mean a high Ki, high ones a low Ki. One may read the pEC50 as −log10 of the EC50, conventionally taken in molar units.

Test [1] addresses T1, Neuropeptide Y receptor type 2 (Homo sapiens, UniProt P49146).
T1 sequence (P49146 whole entry): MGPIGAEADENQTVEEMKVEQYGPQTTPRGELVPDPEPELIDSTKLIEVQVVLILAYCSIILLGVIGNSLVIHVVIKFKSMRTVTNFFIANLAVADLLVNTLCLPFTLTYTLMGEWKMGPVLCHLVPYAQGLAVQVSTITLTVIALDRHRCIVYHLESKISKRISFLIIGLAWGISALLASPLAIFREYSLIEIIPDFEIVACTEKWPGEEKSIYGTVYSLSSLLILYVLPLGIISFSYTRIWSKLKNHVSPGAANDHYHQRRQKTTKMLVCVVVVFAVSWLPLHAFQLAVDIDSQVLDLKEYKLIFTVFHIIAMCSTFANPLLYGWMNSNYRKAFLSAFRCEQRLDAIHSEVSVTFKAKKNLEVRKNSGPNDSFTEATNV
Put plainly: Displacement of […] from human NPY2 receptor expressed in CHO cells. In kind it is cell-based. Put shortly: (§1)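 Competition binding on membranes (5-10 µg protein) from CHO cells stably expressing human Y1, Y2 or rat-human hybrid Y5 receptors. Radioligand 0.2 nM 125I-PYY, incubated with a range of peptide concentrations in 50 mM HEPES pH 7.3, 0.1% BSA, 2.5 mM CaCl2 and 1 mM MgCl2 for 90 min at room temperature. Bound ligand separated on PEI-treated glass fibre filters, washed with PBS and γ-counted. 1 µM NPY defined nonspecific binding. Duplicate points, three experiments, nonlinear regression.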

The target of test [2] is T2, Neuropeptide Y receptor type 1 (Homo sapiens, UniProt P25929).
T2 sequence (P25929 whole entry): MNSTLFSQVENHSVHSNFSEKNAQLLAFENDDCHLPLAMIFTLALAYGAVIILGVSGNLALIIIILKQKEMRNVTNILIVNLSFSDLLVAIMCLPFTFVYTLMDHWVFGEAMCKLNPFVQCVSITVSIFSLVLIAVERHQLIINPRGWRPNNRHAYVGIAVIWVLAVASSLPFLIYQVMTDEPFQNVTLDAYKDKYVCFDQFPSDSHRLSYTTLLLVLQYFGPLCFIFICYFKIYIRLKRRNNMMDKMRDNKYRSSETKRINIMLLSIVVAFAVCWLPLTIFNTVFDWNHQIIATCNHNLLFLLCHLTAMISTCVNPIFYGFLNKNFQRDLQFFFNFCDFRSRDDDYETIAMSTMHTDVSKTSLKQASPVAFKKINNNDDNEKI
Description: Displacement of […] from human NPY1 receptor expressed in CHO cells. In kind it is cell-based. Put shortly: as §1

For test [3], the species on record is Homo sapiens. Description: Selectivity for human NPY4 over NPY1 receptor.
The target of test [4] is T1, Neuropeptide Y receptor type 2. Description: Agonist activity at human NPY2 receptor in CHO cells by inhibition of forskolin-stimulated cAMP synthesis. In kind it is functional, cell-based. An outline of the steps:
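Whole-cell cAMP: Y1 in HEK293 cells; Y2, Y4 and Y5 in CHO cells; 30,000 cells/well grown 48 h. Cells preincubated 20 min at 37 °C in HBSS with 10 mM HEPES pH 7.4, 0.2% BSA, 4 mM MgCl2 and 1 mM IBMX. Then 10 min at 37 °C with forskolin (2.5 µM CHO; 5.0 µM HEK293) plus graded peptide. Ethanol lysis, 125I-cAMP flashplate readout. Triplicate points, ≥3 repeats, nonlinear regression.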

The target in test [5] is T3, Neuropeptide Y receptor type 4 (Homo sapiens, UniProt P50391). Put plainly: Displacement of [125I]hPP from human NPY4 receptor expressed in CHO cells. In kind it is cell-based. An outline of the steps: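 Y4 binding used membranes from CHO cells stably expressing cloned human Y4, with 125I-PP as radioligand. Competing peptides were tested over a range of concentrations in 50 mM HEPES pH 7.3, 0.1% BSA, 2.5 mM CaCl2 and 1 mM MgCl2 for 90 min at room temperature. Separation was by filtration and γ-counting. Nonspecific binding was taken with 1 µM PP. Duplicate points, three experiments, nonlinear regression.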
In general terms: Loss of bound radioactivity is the signal in a displacement assay; it reports binding, not function.

Test [6] is described as follows: Displacement of […] from rat-human hybrid NPY5 receptor expressed in CHO cells. Format: cell-based. An outline of the steps: as §1
Test [7] is filed under the species Homo sapiens. Description: Selectivity for human NPY4 over NPY2 receptor.
Test [8] concerns the target T3, Neuropeptide Y receptor type 4. Description: Agonist activity at human NPY4 receptor in CHO cells by inhibition of forskolin-stimulated cAMP synthesis.
Test [9] is described as follows: Selectivity for human NPY4 over rat-human hybrid NPY5 receptor.
For test [10], the target named is T2, Neuropeptide Y receptor type 1. Description: Agonist activity at human NPY1 receptor in CHO cells by inhibition of forskolin-stimulated cAMP synthesis. Format: functional, cell-based.

T3 sequence (P50391 whole entry): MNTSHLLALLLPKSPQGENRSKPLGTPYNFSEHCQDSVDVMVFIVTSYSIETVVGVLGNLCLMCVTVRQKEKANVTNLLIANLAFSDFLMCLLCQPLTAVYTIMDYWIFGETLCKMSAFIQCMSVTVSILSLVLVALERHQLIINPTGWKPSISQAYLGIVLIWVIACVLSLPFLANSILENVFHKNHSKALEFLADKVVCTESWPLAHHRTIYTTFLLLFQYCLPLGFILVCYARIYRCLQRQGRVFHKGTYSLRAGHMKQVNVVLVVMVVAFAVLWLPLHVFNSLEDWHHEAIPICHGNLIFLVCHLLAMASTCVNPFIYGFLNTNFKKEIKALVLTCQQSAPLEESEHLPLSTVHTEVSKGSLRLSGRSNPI

Consider `CCC[C@H](NC(=O)[C@H](CCCN=C(N)N)NC(=O)[C@H](Cc1c[nH]c2ccccc12)NC(=O)[C@H](Cc1ccc(O)cc1)NC(=O)[C@H](CCCN=C(N)N)NC(=O)[C@H](CCC)NC(=O)[C@H](CCCN=C(N)N)NC(=O)[C@H](Cc1c[nH]c2ccccc12)NC(=O)[C@H](Cc1ccc(O)cc1)NC(=O)[C@H](CCCN=C(N)N)NC(=O)[C@H](CCC)NC(=O)[C@H](CCCN=C(N)N)NC(=O)[C@@H](N)Cc1c[nH]c2ccccc12)C(=O)N[C@@H](CCCN=C(N)N)C(=O)N[C@@H](Cc1ccc(O)cc1)C(N)=O` (H-WR[Nva]RYWR[Nva]RYWR[Nva]RY-NH2), for which the pKi in [1] was 7.30; in test [2], 7.52; in test [5] it was 8.41; in test [6], 6.80. Also, the values for the Selectivity ratio (in the test listed under Homo sapiens [3]; in the test filed under Homo sapiens [7]; in test [9]) were 10, 14 and 40, respectively. For the same molecule, the pEC50 in [4] was 5.93; in [8], 6.64.
For the molecule `CCC[C@H](NC(=O)[C@H](CCCN=C(N)N)NC(=O)[C@H](Cc1c[nH]c2ccccc12)NC(=O)[C@@H](N)CCCC[C@H](N)C(=O)N[C@@H](Cc1c[nH]c2ccccc12)C(=O)N[C@@H](CCCN=C(N)N)C(=O)N[C@@H](CCC)C(=O)N[C@@H](CCCN=C(N)N)C(=O)N[C@@H](Cc1ccc(O)cc1)C(N)=O)C(=O)N[C@@H](CCCN=C(N)N)C(=O)N[C@@H](Cc1ccc(O)cc1)C(N)=O` (stereo in doubt; 4B), the negative-log Ki (pKi) in test [1] is 6.28; in [2] it was 7.10; in test [5] it was 8.70; in test [6], 6.55. Further, the pEC50 in test [10] was 5.85; in test [8], 6.43.
Turning to `CC(C)C[C@H](NC(=O)[C@H](CCCN=C(N)N)NC(=O)[C@H](Cc1ccc(O)cc1)NC(=O)[C@@H](N)CCCC[C@H](N)C(=O)N[C@@H](Cc1ccc(O)cc1)C(=O)N[C@@H](CCCN=C(N)N)C(=O)N[C@@H](CC(C)C)C(=O)N[C@@H](CCCN=C(N)N)C(=O)N[C@@H](Cc1ccc(O)cc1)C(N)=O)C(=O)N[C@@H](CCCN=C(N)N)C(=O)N[C@@H](Cc1ccc(O)cc1)C(N)=O`, the pKi was 6.05 in [1], 8.12 in [2], 10.30 in test [5] and < 6.00 in test [6]. Moreover, the pEC50 in [10] was 6.62; in test [8] it was 7.83.
